Only some compounds are listed: those with a hit (about 1.2% of all), similar ones and a draw of the others.
ASAP1 GAP inh = ASAP1 ArfGAP inhibition; ASAP1-stimulated ARF1 GTP hydrolysis, GDP FP detection; inhibition, % at 16.5 µM; actives 0.19% (n = 360,000); in the data active = inhibition above about 25%;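 note: 0% = vehicle with enzyme and substrate and 100% = no enzyme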
PREPL inh = inhibits the human prolyl oligopeptidase-like enzyme; Q4J6C6; recombinant PREPL, fluorescence polarization activity-based probe; inhibition, % at 5.96 µM; actives 0.68% (n = 320,000); in the data active = inhibition above about 43%;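 note: 0% = enzyme with DMSO and 100% = wells lacking enzyme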
IDE act = IDE (human) activation, cell-based | P14735 | HEK cells, FAbeta-B cleavage, fluorescence polarization; 0% vehicle, 100% cell-free pure enzyme wells | activation, % at 5.96 µM | actives 0.073% (n = 340,000) | AID 493087;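 active = activation above the mean of all tested compounds plus 3 SD, set per screening campaign, cut at about 17% in these data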
Target sequence (P14735 whole entry, looked up): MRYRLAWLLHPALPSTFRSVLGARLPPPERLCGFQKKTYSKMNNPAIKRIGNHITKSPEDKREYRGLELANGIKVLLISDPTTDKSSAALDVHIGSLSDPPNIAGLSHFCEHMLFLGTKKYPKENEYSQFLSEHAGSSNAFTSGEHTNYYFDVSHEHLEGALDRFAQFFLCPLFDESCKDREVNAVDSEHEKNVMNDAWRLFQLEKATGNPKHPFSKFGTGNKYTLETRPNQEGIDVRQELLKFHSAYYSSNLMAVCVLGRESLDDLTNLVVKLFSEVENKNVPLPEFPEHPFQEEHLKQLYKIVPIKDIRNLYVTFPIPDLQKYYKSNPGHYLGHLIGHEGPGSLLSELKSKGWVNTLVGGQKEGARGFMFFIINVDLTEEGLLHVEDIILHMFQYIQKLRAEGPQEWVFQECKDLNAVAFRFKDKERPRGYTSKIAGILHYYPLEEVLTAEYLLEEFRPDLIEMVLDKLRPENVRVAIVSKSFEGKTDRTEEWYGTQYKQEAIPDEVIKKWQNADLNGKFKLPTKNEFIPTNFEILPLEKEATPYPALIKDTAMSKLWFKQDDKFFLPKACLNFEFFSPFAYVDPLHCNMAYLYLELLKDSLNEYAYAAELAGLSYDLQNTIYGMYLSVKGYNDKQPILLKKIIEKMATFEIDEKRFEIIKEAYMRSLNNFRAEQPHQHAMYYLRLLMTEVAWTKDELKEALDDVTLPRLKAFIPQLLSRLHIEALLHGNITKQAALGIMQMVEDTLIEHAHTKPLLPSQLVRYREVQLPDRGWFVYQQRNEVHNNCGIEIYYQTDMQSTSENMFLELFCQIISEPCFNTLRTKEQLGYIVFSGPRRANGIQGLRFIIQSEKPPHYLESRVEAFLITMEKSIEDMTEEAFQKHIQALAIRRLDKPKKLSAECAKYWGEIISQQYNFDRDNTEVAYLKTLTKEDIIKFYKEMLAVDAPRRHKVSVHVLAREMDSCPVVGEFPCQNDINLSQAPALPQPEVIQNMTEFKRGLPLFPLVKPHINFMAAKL
IDE cell inh = inhibits human insulin-degrading enzyme in HEK cells | P14735 | FAbetaB cleavage, fluorescence polarization | inhibition, % at 5.59 µM | actives 0.41% (n = 320,000);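 active = percent inhibition above the average of all tested compounds plus 3 SD, set per screening campaign, cut at about 16% in these data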;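 note: IDE supplied by intact live HEK cells; FP after avidin binding of uncleaved biotin substrate so inhibition keeps polarization high; 0% = DMSO wells and 100% = 60 µM reference IDE inhibitor Ii1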
ARFGAP1 inhibitor = inhibits rat ARF GTPase activating protein 1; Q62848; Arfgap1-stimulated ARF1 GTP hydrolysis, GDP FP detection; inhibition, % at 16.5 µM; actives 0.26% (n = 360,000); AID 651572;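 active = inhibition above a per-plate limit, mean inhibition of low control wells plus 3 SD, cut at about 25% in these data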;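 note: 0% = DMSO wells with enzyme and 100% = wells lacking Arfgap1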
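System: truncated rat Arfgap1 GAP domain / Benchmarks: high control wells lacking Arfgap1, low control full reaction with DMSO / Times: compound-enzyme preincubation 20 min, reaction 120 min, detection 60 min, 25 °C / Repeats: one replicate per compound / Also added: human ARF1(Δ1-17)-GTP substrate / Measured by: Tracer-displacement fluorescence polarization with EDTA stop, 620/688 nm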
IDE cell inh cf = confirmation of human insulin-degrading enzyme inhibitors in cells. shares compounds with IDE cell inh. HEK cells, FAbetaB cleavage, fluorescence polarization. inhibition, % at 5.59 µM. actives 51% (n = 1,200);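 active = mean inhibition across triplicate wells above the cutoff set by the earlier primary insulin-degrading enzyme screen, cut at about 16% in these data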;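 note: 0% = DMSO wells and 100% = 60 µM reference IDE inhibitor Ii1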
HEK cytotox = HEK cell cytotoxicity, counter-screen for IDE inhibitors. AID 449730. shares compounds with IDE cell inh. inhibition, % at 5.59 µM. HEK293 cytotoxicity, ATP luminescence. actives 28% (n = 1,200); in the data active = inhibition above about 22%;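 note: 0% = vehicle wells and 100% = reference cytotoxic drug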
The depositor's hits bear a star; . = not tested or not shown.

SMILES | ASAP1 GAP inh | PREPL inh | IDE act | IDE cell inh | ARFGAP1 inhibitor | IDE cell inh cf | HEK cytotox
S=C(Nc1ccccc1)Nc1nc2ccccc2n1CCOc1ccccc1 | -6 | -7 | -22 | 29* | 18 | 18* | 7
Cc1ccc(NC(=O)Nc2ccnc(-c3cccnc3)n2)cc1 | -1 | 19 | -9 | 18* | -7 | 4 | 44*
CCCCN1C(=N)N([C@@H](C)CN2CCC[C@H]2CN2C(N)=NC[C@H]2C(C)C)C[C@H]1[C@H](C)CC | 0 | 40 | -2 | 1 | -5 | . | .
CCc1cc(C(=O)NNC(=S)NC(C)c2ccccc2)cs1 (configuration not stated) | -7 | 12 | -5 | 19* | 0 | 7 | 15
O=C(NCC1CC1)c1cc([N+](=O)[O-])cc([N+](=O)[O-])c1 | 5 | 0 | 5 | -2 | -6 | . | .
COc1ccccc1CNc1nc(C)c(C(C)=O)s1 | 12 | -12 | -2 | 2 | 1 | . | .
COc1ccc(N=Cc2sc(O)c3ccccc23)cc1 | 21 | 43 | -66 | 61* | 7 | 90* | 10
Cc1[nH]n2c(=O)c3c(nc2c1-c1ccc(Cl)cc1)CCC3 | . | 17 | 3 | -2 | . | . | .
O=C1/C(=C/c2cccs2)CCC/C1=C\c1cccs1 | -2 | 9 | -4 | 5 | -3 | . | .
Cc1ccccc1-n1c(O)c(/C=C/C=Nc2ccccc2)c(=O)[nH]c1=O | 8 | -54 | -71 | 66* | -7 | 85* | 7
COCCN1CC(CNC(=O)c2cc(COc3ccc(C)c(C)c3)on2)CC1=O (configuration not stated) | 4 | 5 | -14 | 17* | 5 | 7 | 11
Brc1ccc2[nH]c3c(N4CCc5ccccc5C4)ncnc3c2c1 | . | 37 | . | 55* | . | 41* | 66*
COc1cc(/C=C2\SC(=S)N(NC(=O)c3ccc(O)cc3)C2=O)ccc1O | 10 | -159 | -85 | 85* | -1 | 150* | 10
Cc1[nH]c2ccc(C(=O)NCCCN3CCCC3)cc2c1C | 11 | 14 | 2 | 1 | -4 | . | .
COc1cc(/C=C2\SC(=S)N(C(Cc3ccccc3)C(=O)O)C2=O)ccc1O (configuration not stated) | -6 | -252 | -58 | 46* | -11 | 109* | 6
Cc1cc(=O)n2nc(N3CCC(C(=O)NCc4cccc(Cl)c4)CC3)sc2n1 | 5 | 19 | 4 | 0 | 12 | . | .
O=C(CSc1nc2ccc(NC(=O)CSc3nnnn3Cc3ccccc3)cc2s1)Nc1ccccc1 | 11 | -29 | 3 | -3 | -3 | . | .
CC(=O)Oc1ccc(N2C(=O)c3cccc4c([N+](=O)[O-])ccc(c34)C2=O)cc1 | -4 | 2 | -4 | 18* | -1 | 13 | 68*
CN(C)S(=O)(=O)c1cccc(NC(=O)COC(=O)c2cc(=O)c3ccccc3o2)c1 | 1 | 2 | 13 | -1 | -3 | . | .
C[C@H]1CN([C@@H](C)CO)S(=O)(=O)c2ccc(Br)cc2O[C@H]1CN(C)C(=O)c1ccccc1F | 4 | . | . | . | -4 | . | .
O=C(Nc1ccc(Oc2ccccc2)cc1)C1CCN(c2c3c(nc4ncnn24)CCC3)CC1 | 9 | 9 | -2 | 5 | -13 | . | .
COc1ccc(C(=O)Nc2nnc(CCS(=O)(=O)c3ccc(C)cc3)s2)cc1 | -7 | 1 | 0 | -1 | 14 | . | .
O=C(c1ccc(=O)[nH]c1)N1CCN(S(=O)(=O)c2ccccc2)CC1 | -7 | -5 | 0 | 4 | -9 | . | .
COc1cc(/C=C2/SC(=S)N(CC3CCCO3)C2=O)ccc1O (configuration not stated) | -12 | -156 | -95 | 108* | -3 | 175* | 13
CCOC(=O)CNC(=O)c1ccc(Br)s1 | -7 | 9 | -6 | 6 | 1 | . | .
Cc1cc(C)c2c(=O)n(CC(=O)NCCCN3CCOCC3)sc2n1 | . | 0 | -59 | 22* | . | 20* | 4
Cc1cc(C)c(S(=O)(=O)c2ccccc2)c(OC(=O)c2c(Cl)cc(Cl)cc2Cl)n1 | 5 | 1 | 4 | 6 | 15 | . | .
CC(=O)NN1C(=O)/C(=C\c2ccc(C)cc2)SC1=S | 12 | 8 | -4 | -1 | 0 | . | .

Bioassay records deposited in PubChem by The Scripps Research Institute Molecular Screening Center.
